Assay results reported in PubChem BioAssay AID504383 (The Scripps Research Institute Molecular Screening Center, 2011).
In all, about 2,500 compounds went through this assay and about 1,200 (48%) were called active.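 How the source made its calls: active means mean activation above the low control average plus 3 SD, as set in the primary screen (cut at about 12% in these data); inactive means the rest.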 The set was probably picked from earlier hits. This is one part of the list.

Target: Troponin I, cardiac muscle (Homo sapiens) + Troponin T, cardiac muscle (Homo sapiens) + Troponin C, slow skeletal and cardiac muscles (Homo sapiens) (UniProt P19429+P45379+P63316)
Assay: cardiac RTF calcium sensitivity activators, confirmation, biochemical, IANBD-TnC fluorescence, triplicate (AID 504383);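 further: 0% = DMSO at 0.472 mM calcium and 100% = DMSO at 2.9 mM calcium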
Settings: IANBD-labeled cardiac RTF, Ca2+ sensitivity fluorescence; at 7.2 µM; hits give high values; scaled from EC20 to saturating calcium; tested at EC20 calcium, 0.472 mM
In short: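 Test system: labelled regulated thin filament protein complex. Dosing: single nominal compound dose of 7.2 µM. Benchmarks: EC20 and EC100 calcium wells. Read-out basis: fluorescence gain scaled between EC20 and EC100 calcium controls. Probe or stimulus: submaximal calcium at 0.472 mM (EC20). Technique: fluorescence. Times: 15 min compound exposure, 25 °C.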

Row | Structure (SMILES) | activation
1 | CSc1cccc(NC(=O)c2ccc(Cl)nc2)c1 | 15.5% (active)
2 | NC(=O)CC(NC(=O)c1ccc(Br)cc1)c1ccc(N2CCN(c3ccc(F)cc3)CC2)c([N+](=O)[O-])c1 (centres undefined) | 42.4% (active)
3 | Cc1ccc(/C=C2\Oc3c(ccc(O)c3CN3CCN(CCO)CC3)C2=O)cc1 | 34.7% (active)
4 | O=C1/C(=C\c2cc(Cl)c(O)c(Cl)c2)SC(=S)N1Cc1ccccc1 | -1.15% (inactive)
5 | CCOc1ccc(S(=O)(=O)n2ccnc2)c2ccccc12 | 12.2% (active)
6 | CCCNS(=O)(=O)c1ccc2c(c1)n(C)c(=O)n2C | 12.4% (active)
7 | CSc1ccc(Cl)c(C(=O)NNC(=O)c2csc(N3CCOCC3)n2)c1 | 9.67% (inactive)
8 | COc1ccc(-n2c(O)c(/C=N/NS(=O)(=O)c3cc(C)ccc3C)c3ccccc3c2=O)cc1OC | 10.9% (inactive)
9 | C#CCN1C(=O)S/C(=C/C=C/c2ccc(N(C)C)cc2)C1=O | 9.72% (inactive)
10 | O=C(Cc1ccccc1)Nn1c(O)c(/C=C2\C=Nc3ccccc32)sc1=S | 87.3% (active)
11 | CC(=O)c1nnn(-c2cccc(C#N)c2)c1C | 1.86% (inactive)
12 | CCN(CC)C(=O)Cn1c(C)c(/C=C/c2cc[n+](C)cc2)c2ccccc21 | 6.95% (inactive)
13 | COc1ccc(NC(=O)NS(=O)(=O)c2ccc(C)cc2)cn1 | 7.89% (inactive)
14 | C=CCn1c(C)c(C(C)=O)c(N2CCN(c3ccccc3)CC2)nc1=S | 74.9% (active)
15 | COC(=O)CCc1c(C)c(C(=O)c2cc(F)c(F)c(F)c2F)c2ccccn12 | -2.54% (inactive)
16 | C=COc1ccc(N2C(=O)c3ccccc3OC2C)cc1 (centres undefined) | 32.1% (active)
17 | Cc1onc(-c2c(F)cccc2Cl)c1C(N)=S | 25.8% (active)
18 | CN1C(=O)c2cccc3c(N(C)C)ccc(c23)C1=O | 223% (active)
19 | Cc1ccc(N=Nc2c(O)[nH]c3ccc(F)cc23)cc1 | 20.6% (active)
20 | COc1cccc2c1C(=O)c1c(O)c3c(c(O)c1C2=O)CC(O)(C(C)=O)CC3OC1CC(N(C)C)C(O)C(C)O1 (centres undefined) | 6.16% (inactive)
21 | CC1(c2ccc(OC(F)F)cc2)NC(=O)N(CC(=O)Nc2ccc(F)cc2)C1=O (centres undefined) | 1.92% (inactive)
22 | Cc1ccc(NS(=O)(=O)c2ccc(C(=O)N3CCN(c4ncccn4)CC3)cc2)cc1 | 3.55% (inactive)
23 | CN(C)c1ccc(/C=C/C(=O)c2ccccc2O)cc1 | 6.07% (inactive)
24 | Cn1ncc(Cl)c1C(=O)Nc1cccc(Cl)c1 | 5.51% (inactive)

Row | Structure (SMILES) | activation
25 | COc1cc(NC(=O)[C@@H]2CCCN2S(=O)(=O)c2cccc3cccnc23)cc(OC)c1OC | 7.77% (inactive)
26 | COCCN1C(=O)/C(=C/c2ccc(N3CCCC3)cc2C)SC1=S | 0.91% (inactive)
27 | N#C/C(=C\c1ccc(N2CCOCC2)o1)C(=O)NCCc1ccccc1 | 43.7% (active)
28 | COc1ccc(N=Cc2cc3c(cc2O)OC(N)=C(C#N)C3c2ccccc2)cc1 (centres undefined) | 95.8% (active)
29 | C[C@H](CO)N1C[C@H](C)[C@@H](CN(C)Cc2ccncc2)Oc2c(NS(=O)(=O)c3ccc(F)cc3)cccc2C1=O | 10.3% (inactive)
30 | c1ccc(-c2cnn3c(-c4ccccc4)c(-c4ccccc4)nc3n2)cc1 | 3.13% (inactive)
31 | N=c1c2c(ncn1Cc1ccco1)Oc1cc(O)ccc1C2c1ccccc1 (centres undefined) | 127% (active)
32 | COc1ccccc1N1CCN(C(=O)c2cn(-c3ccccc3)nc2-c2cccnc2)CC1 | 10% (inactive)
33 | CCN(CC)c1ccc(/C=c2\sc3nnc(-c4ccccc4Cl)n3c2=O)cc1 | 72.8% (active)
34 | Nc1ccc2nc3c(=O)n(C4CCCCC4)c(=O)[nH]c3nc2c1 | 16.6% (active)
35 | O=C(COC(=O)C1CCC(=O)N1)Nc1ccc(Oc2ccccc2)cc1 (centres undefined) | 5.98% (inactive)
36 | S=c1[nH]nc(-c2ccc(Cl)cc2)n1-c1ccc2c(c1)OCCO2 | 136% (active)
37 | O=C(NC1CCCCC1)c1ccccc1NC(=S)NC(=O)C1CCC1 | 24.5% (active)
38 | CCN1C(=O)/C(=C/C=C2/SCCN2C)SC1=S | 42.9% (active)
39 | CCOC(=O)c1c(-c2ccccc2)csc1NC(=O)/C(C#N)=C\c1ccc(O)c(OC)c1 | 11.3% (inactive)
40 | COc1ccc(C2C(C#N)=C(N)SC(N)=C2C#N)cc1OC | 6.65% (inactive)
41 | COc1ccc(C(=O)/C=C/c2cn(CC(O)CN3CCN(C)CC3)c3ccccc23)cc1OC (centres undefined) | 133% (active)
42 | Oc1[nH]c(=S)sc1/C=C1\C(c2ccccc2)=Nc2ccccc21 | 10% (inactive)
43 | CCN1CCN(Cc2c(O)ccc3c2O/C(=C\C=C\c2ccccc2)C3=O)CC1 | 65.3% (active)
44 | Cc1ccc(/C=C2\Oc3c(ccc(O)c3CN3CCN(C)CC3)C2=O)cc1 | 1.83% (inactive)
45 | CC1(C)CC2CC(C)(CN2C(=S)Nc2ccccc2F)C1 (centres undefined) | 3.28% (inactive)
46 | C[C@H](CO)N1C[C@H](C)[C@@H](CN(C)S(=O)(=O)c2cccs2)Oc2c(NC(=O)Nc3ccc4c(c3)OCO4)cccc2C1=O | 9.29% (inactive)
47 | Oc1[nH]c2ccccc2c1N=Nc1ccccc1Cl | 4.59% (inactive)
48 | CCCCc1ccc(NC(=O)c2cnccn2)cc1 | 22.1% (active)

Row | Structure (SMILES) | activation
49 | O=C(Nc1ccccc1)NC1CS(=O)(=O)CC1O (centres undefined) | 149% (active)
50 | CC(C)(C)C1(O)CC(C(F)(F)F)=NN1C(=O)CCCc1ccccc1 (centres undefined) | 3.64% (inactive)
51 | CCN(CC)c1ccc2cc(C(=O)NCc3ccc(F)cc3)c(=N)oc2c1 | 54.1% (active)
52 | CCC(=O)N(C)CCc1cc2c(c(OC)c1/C=N/NC(=O)c1ccc(Br)cc1)OCO2 | 8.22% (inactive)
53 | O=C(CCc1ccc(S(=O)(=O)N2CCOCC2)cc1)OCC(=O)c1ccccc1 | 20.7% (active)
54 | CCCN1C(=O)/C(=C/c2ccc(N3CCCC3)c(C)c2)NC1=S | 8.1% (inactive)
55 | CC(Oc1ccc(F)cc1)C(=O)Nc1sc2c(c1C(=O)NCc1cccnc1)CCCC2 (centres undefined) | 83.6% (active)
56 | COc1ccc(/C=C2\SC(=S)N(CCCC(=O)Nc3ccccn3)C2=O)cc1OC | 9.09% (inactive)
57 | COc1ccc(N2CCN(c3ccc([N+](=O)[O-])cc3Cl)CC2)cc1 | 41.8% (active)
58 | O=C1C=C(NCc2ccco2)CC(c2ccc(Cl)cc2)C1 (centres undefined) | 4.86% (inactive)
59 | Cn1c(NC(=O)C[n+]2cc(-c3ccc(Cl)cc3)n3c2CCC3)cc(=O)n(C)c1=O | 5.8% (inactive)
60 | CN(C)S(=O)(=O)c1ccc(C(=O)Oc2cc(=O)[nH]c3ccccc23)cc1 | 10.2% (inactive)
61 | O=C(/C=C/c1cn(CC(O)CN2CCCCCC2)c2ccccc12)c1cccs1 (centres undefined) | 13.4% (active)
62 | O=S(=O)(c1ccc(F)cc1)N1CCN(CCOc2ccccc2)CC1 | 956% (active)
63 | COc1ccc(CCNC(=O)C2CC(c3c(Cl)cccc3Cl)=NO2)cc1 (centres undefined) | 7.74% (inactive)
64 | CN(C)C(=O)CN1C(=O)C2CCCCN2C(=O)c2ccccc21 (centres undefined) | 9.05% (inactive)
65 | O=C(NCCN1CCOCC1)c1ccccc1N1C(=O)[C@@H]2Cc3c([nH]c4ccccc34)C(c3ccc(F)cc3)N2C1=O (some centres undefined) | 4.51% (inactive)
66 | COc1ccccc1/C=C/CN1CCC(CO)(Cc2ccccc2)CC1 | 11.1% (inactive)
67 | COc1cccc(CNC(=O)CCS(=O)(=O)c2cc3c(cc2C)NC(=O)CO3)c1 | 7.4% (inactive)
68 | N#Cc1ccc(S(=O)(=O)NC2CCN(Cc3ccccc3)CC2)cc1 | 9.61% (inactive)
69 | COc1ccc2[nH]c(C(=O)N3CCC(Cc4ccccc4)CC3)cc2c1 | 13.6% (active)
70 | Cc1ccnc(NC(=O)c2ccc(Br)s2)c1 | 5.46% (inactive)
71 | COCc1cc(C)n(CC(=O)Nc2ccccc2C(=O)OC)c(=O)c1C#N | 23.2% (active)
72 | CCN(CC)c1ccc2c(c1)OC(N)=C(C#N)C2c1cccnc1 (centres undefined) | 15.4% (active)

Row | Structure (SMILES) | activation
73 | COc1ccc(NC(=O)CCN2CC(C)OC(C)C2)c(OC)c1 (centres undefined) | 4.53% (inactive)
74 | CN1C(=O)/C(=C\c2ccc(N(C)C)cc2)OC1=S | 223% (active)
75 | O=C1N(c2ccc(Cl)cc2)C(c2ccccc2)N2CCCN12 (centres undefined) | 5.52% (inactive)
76 | Cc1cc2nc(/C(C#N)=C\c3ccc(-c4ccccc4C(=O)O)o3)[nH]c2cc1C | 14.2% (active)
77 | CSCC(O)Cn1[nH]c(=O)c2cc(Cl)c(Cl)cc2c1=O (centres undefined) | 8.73% (inactive)
78 | CCN1/C(=C/c2ccc3cc(C)ccc3[n+]2CC)Sc2ccc3sccc3c21 | 11.7% (active)
79 | COc1cc(OC)c(OC)cc1/C=C1\Oc2cc(OCC(=O)N3Cc4ccccc4C[C@H]3C(=O)O)ccc2C1=O | 7.71% (inactive)
80 | Cn1cccc1/C=C1\SC(=S)N(NC(=O)c2ccccc2)C1=O | 54.2% (active)
81 | Cc1cc(N2CCCC2)ccc1/C=C1\NC(=S)N(C)C1=O | 11.3% (inactive)
82 | CC(=O)N1CCc2c(sc(NC(=O)C3CCCN3S(=O)(=O)c3cccs3)c2C(N)=O)C1 (centres undefined) | 39.1% (active)
83 | COc1cc2c3nnc(-c4ccc(F)cc4)c-3cn(Cc3cccc(C)c3)c2cc1OC | 11.1% (inactive)
84 | CCN(CC)c1ccc(/C=C2\C(=N)N3N=C(CC(=O)N4CCOCC4)SC3=NC2=O)cc1 | 16.5% (active)
85 | Cc1ccc(C(=O)NCC(=O)OCC(=O)N(CC(C)C)c2c(N)n(Cc3ccccc3)c(=O)[nH]c2=O)cc1 | 8.28% (inactive)
86 | CCC(=O)Nc1ccc2oc(-c3cccnc3)nc2c1 | 210% (active)
87 | O=c1oc2c3c4c(cc2c(C(F)(F)F)c1CCN1CCOCC1)CCCN4CCC3 | 4.32% (inactive)
88 | COc1ccc(/C=C2\Oc3cc(OC(=O)N4CCOCC4)ccc3C2=O)c(OC)c1 | 19.2% (active)
89 | COc1cc2c3nnc(-c4ccc(F)cc4)c-3cn(Cc3ccc(C)cc3)c2cc1OC | 3.15% (inactive)
90 | COc1ccc2nc(C)c3cc(C)oc3c2c1 | 71.2% (active)
91 | O=C1CCCC(=NNC(=O)c2cc3ccccc3cc2O)C1 | 8.36% (inactive)
92 | COC(=O)CCN(C(=O)c1ccc([N+](=O)[O-])cc1)c1ccccn1 | 19.7% (active)
93 | COC(=O)C1=C(C(=O)OC)[C@@H]2Nc3ccccc3[C@@]23C[C@@H](C(=O)OC)N(C(=O)c2cccs2)C3=N1 | 36.8% (active)
94 | Cc1ccc(N2C3=C(C(=O)CC(C)(C)C3)C(c3cn(C)nc3C)C3=C2CC(C)(C)CC3=O)cc1 | 35.1% (active)
